The values that follow come from ChEMBL document CHEMBL1147929, “Synthesis and in vitro photodynamic activities of water-soluble fluorinated tetrapyridylporphyrins as tumor photosensitizers” (Bioorg Med Chem Lett, 2007).

Assay [1] concerns HeLa. Put plainly: Induction of apoptosis in HeLa cells assessed as accumulation at subG1 phase by FACS flow cytometry. The conditions noted are these: Homo sapiens. The assay is classed as functional, cell-based. In outline:
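HeLa cells treated with 0, 4.6, 9.2, 18.4, 27.6 or 36.8 μM porphyrin, then stained with propidium iodide. The sub-G1 population was measured from DNA content histograms by FACS flow cytometry and taken as apoptotic cells. Values are means ± S.D.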

Assay [2] concerns HeLa. The experiment in a line: Phototoxicity against HeLa cells assessed as photo-induced growth inhibition after 48 hrs by MTT assay. The assay is classed as functional, cell-based, Homo sapiens. The procedure, abridged:
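HeLa cells pre-incubated 1 h with a range of porphyrin concentrations. Without washing, cells were irradiated 1 h with a fluorescent lamp (530–620 nm; 0.44 mW/cm², 1.6 J/cm²). They were then incubated 48 h at 37 °C, and survival fraction was read by MTT. Non-irradiated cells served as dark controls.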
A general note: Tetrazolium assays rely on reduction of a dye to a coloured formazan, in cell work by metabolically active cells.

For assay [3], the system named is HeLa. The experiment in a line: Cytotoxicity in HeLa cells assessed as PDT-induced ROS generation after 2 hrs by flow cytometry. Type of assay: functional, cell-based. The conditions noted are these: Homo sapiens. The procedure, abridged:
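HeLa cells exposed to porphyrins at […] for 2 h, then irradiated with visible light. Intracellular ROS probed with 2,7-dichlorofluorescin (DCF). DCF fluorescence read by flow cytometry after 2 h of porphyrin treatment. Untreated cells served as baseline.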
(A flow cytometer gives signals particle by particle.)

Setting [4] is: Homo sapiens, HeLa, light or radiation study, 48 h.

The source made the active and inactive calls. No cut-off for these calls is given here.

A word on the IC50: it is the concentration needed to halve the response being measured. In the case of `C[n+]1ccc(-c2c3nc(c(-c4cc[n+](C)cc4F)c4ccc([nH]4)c(-c4cc[n+](C)cc4F)c4nc(c(-c5cc[n+](C)cc5F)c5ccc2[nH]5)C=C4)C=C3)c(F)c1`, the Activity entry in the assay on HeLa [1] is “Dose-dependent effect”. In the assay with HeLa [2] (setting [4]), the half-maximal inhibitory concentration (IC50) amounted to 40000 nM. Further, the outcome in the assay on HeLa [3] was Active.

In the case of `C[n+]1cc(F)c(-c2c3nc(c(-c4c(F)c[n+](C)cc4F)c4ccc([nH]4)c(-c4c(F)c[n+](C)cc4F)c4nc(c(-c5c(F)c[n+](C)cc5F)c5ccc2[nH]5)C=C4)C=C3)c(F)c1`, the concentration for half-maximal inhibition (IC50) in the assay on HeLa [2] (hela) worked out at 870 nM. For the same compound, in the assay on HeLa [3], the result was Active.

As to `C[n+]1cccc(-c2c3nc(c(-c4ccc[n+](C)c4F)c4ccc([nH]4)c(-c4ccc[n+](C)c4F)c4nc(c(-c5ccc[n+](C)c5F)c5ccc2[nH]5)C=C4)C=C3)c1F`, the Activity result in the assay with HeLa [1] was “Dose-dependent effect”. Further, the IC50 in the assay on HeLa [2] (hela) worked out at 1100 nM. In the assay with HeLa [3], the result was Active.

Consider `C[n+]1ccc(-c2c3nc(c(-c4cc[n+](C)cc4)c4ccc([nH]4)c(-c4cc[n+](C)cc4)c4nc(c(-c5cc[n+](C)cc5)c5ccc2[nH]5)C=C4)C=C3)cc1`, for which, in the assay with HeLa [2] (setting [4]), the half-inhibitory concentration (IC50) is 3000 nM.

In the case of `C[n+]1ccc(-c2c3nc(c(-c4cc[n+](C)cc4)c4ccc([nH]4)c(-c4cc[n+](C)cc4)c4ccc([nH]4)c(-c4cc[n+](C)cc4)c4nc2C=C4)C=C3)cc1`, the outcome in the assay with HeLa [3] was Active.
